Experimental data taken from ChEMBL document CHEMBL3600383, “A new polyoxygenated cyclohexene and a new megastigmane glycoside from Uvaria grandiflora” (Bioorg Med Chem Lett, 2015).

Key:
Format in all cases: functional, cell-based
[1] = test system: KB; test: Cytotoxic activity against human KB cells assessed as inhibition of cell growth incubated for 48 hrs by SRB method
Summary of the method: (§1)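 Sulforhodamine B growth-inhibition assay run as part of a panel of nine human cancer cell lines. Potency is reported as IC50 in µM.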

[2] = test system: LNCaP; test: Cytotoxic activity against human LNCAP cells assessed as inhibition of cell growth incubated for 48 hrs by SRB method; summary of the method: as §1
[3] = Cytotoxic activity against human MKN7 cells assessed as inhibition of cell growth incubated for 48 hrs by SRB method; conditions: MKN-7, 48 h; summary of the method: as §1
[4] = test system: HL-60; test: Cytotoxic activity against human HL60 cells assessed as inhibition of cell growth incubated for 48 hrs by SRB method; conditions: HL-60, 48 h; summary of the method: as §1
[5] = test system: Lu1; test: Cytotoxic activity against human Lu1 cells assessed as inhibition of cell growth incubated for 48 hrs by SRB method; conditions: Lu1, 48 h; summary of the method: as §1
[6] = test system: SK-MEL-2; test: Cytotoxic activity against human SK-MEL-2 cells assessed as inhibition of cell growth incubated for 48 hrs by SRB method; conditions: SK-MEL-2, 48 h
Summary of the method: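 Sulforhodamine B growth-inhibition assay, run in parallel across a panel of nine human cancer cell lines. Potency is reported as IC50 in µM.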

[7] = test system: SW480; test: Cytotoxic activity against human SW480 cells assessed as inhibition of cell growth incubated for 48 hrs by SRB method; conditions: SW480, 48 h; summary of the method: as §1
[8] = test system: MDA-MB-231; test: Cytotoxic activity against human MDA-MB-231 cells assessed as inhibition of cell growth incubated for 48 hrs by SRB method; conditions: MDA-MB-231, 48 h; summary of the method: as §1
[9] = test system: HepG2; test: Cytotoxic activity against human HepG2 cells assessed as inhibition of cell growth incubated for 48 hrs by SRB method; conditions: HepG2, 48 h; summary of the method: as §1

Compound	IC50 [1] [µM]	IC50 [2] [µM]	IC50 [3] [µM]	IC50 [4] [µM]	IC50 [5] [nM]	IC50 [6] [nM]	IC50 [7] [µM]	IC50 [8] [µM]	IC50 [9] [µM]
O=C(OC[C@@]1(O)C(=O)C=C[C@@H](O)[C@@H]1O)c1ccccc1	13.3	45.4	8.63	6.22	4680	3630	11.3	64.1	13.1
Cc1c2ccncc2c(C)c2c1[nH]c1ccccc12 [ELLIPTECINE]	3.98	3.21	3.82	2.93	2720	1140	3.17	3.21	3.5
C[C@@H]1O[C@@H](O[C@H]2[C@H](O[C@H]3CO[C@@H](O[C@H]4CC[C@]5(C)[C@H]6CC[C@]78OC[C@@]9(CC[C@](C)(C=O)C[C@H]97)[C@H](O)C[C@@]8(C)[C@]6(C)CC[C@H]5C4(C)C)[C@H](O[C@@H]4O[C@H](CO)[C@@H](O)[C@H](O)[C@H]4O)[C@H]3O)O[C@H](CO)[C@@H](O)[C@@H]2O)[C@H](O)[C@H](O)[C@H]1O [ARDISIACRISPIN B]	1.6	9.7	1.27	22.6	1410		1.24	11.8	1.53
